Experimental data collected from several papers.
Lines come from different studies, so protocols differ.

Compound | test system | setting | endpoint | result
CCOc1ccc(N(C)S(=O)(=O)c2cc(Cl)sc2C(=O)Nc2cc(Cl)cc(C(=O)O)c2)cc1OC | male C57BL/6 mouse, brain | intraperitoneal, 10 mg/kg | Tmax | 15 min
Cn1cc(Nc2nc(N)nc(-c3cccc(-n4ccc5cc(C6CC6)cc(F)c5c4=O)c3CO)n2)cn1 | human, plasma | oral, 600 mg, single dose, fasted, suspension | Cmax | 5.37 µg/mL
CC(C(=O)Nc1c(F)cccc1F)N1CCN(c2ccccc2)CC1 (stereo not drawn) | female C57BL/6 mouse, plasma | intraperitoneal, 10 mg/kg, single dose | Tmax | 15 min
CC(C)n1c(Nc2cccnc2)nc2cnc(Nc3ccc(N4CCN(C)CC4)cc3)nc21 | male human, plasma | oral, 150 mg, single dose | Cmax | 0.0761 µg/mL
COc1ccc([C@@H](O)c2cc(-c3ncnc4cc(N5CCOCC5)ccc34)c(F)cc2Cl)nn1 | human, plasma | oral, 250 mg, single dose, patients | Cmax | 2.38 µg/mL
CN1CC[C@@H](c2c(O)cc(O)c3c(=O)cc(-c4ccc(C(F)(F)F)cc4Cl)oc23)[C@@H]1CO | human, plasma | oral, 200 mg, patients | Cmax | 0.398 µg/mL
CC(C)C[C@H](NC(=O)[C@@H]1COCCCCCC(=O)NCC(=O)N2CCC[C@H]2C(=O)N1)C(=O)[C@@]1(C)CO1 | Caco-2 | 10 µM, 2 h, pH 7.4 | efflux ratio | ~22
Nc1ncn([C@H]2C[C@H](O)[C@@H](CO)O2)c(=O)n1 | female C57BL/6 mouse, plasma | intravenous, 0.4 mg/kg | Tmax | 4.98 min
CNC(=O)n1ccc2cc(Oc3ccnc(NC(=O)c4ccc(C5CCN(CCO)CC5)cc4)c3)c(OCCOC)cc21 | human, plasma | oral, 35 mg, healthy volunteers | Cmax | 0.00728 µg/mL
CC(C)NCC(O)COc1cccc2ccccc12 (stereo not drawn) | Caco-2 | 5 µM, 2 h | efflux ratio | 0.72
CC(=O)N[C@H]1CC[C@H](NC(=O)CN2CCN(c3nncc(-c4ccc(C)cc4)n3)CC2)CC1 | male human, plasma | oral, 100 mg, single dose, fasted | Cmax | 1.07 µg/mL
Cc1c(C(=O)O)ccc2c3n(nc12)[C@@H]1[C@H](C3)N(CC2CC2)[C@@]2(C(=O)Nc3cc(Cl)ccc32)[C@H]1c1cccc(Cl)c1F | female minipig, plasma | intravenous | Vd | 0.94 L/kg
